Active and inactive are the calls of the source. The rule behind the calls is not given here.
Key:
[1] = test system: Human immunodeficiency virus 1; assay: Antiviral activity against HIV1 assessed as inhibition of viral p24 antigen production treated every 1 hr for 12 hrs by ELISA based time-of-drug addition assay; type: functional, organism-based
Outline: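 TZM-bl cells (2 × 10⁴ per well) were infected with virus at 0.4 MOI, with or without compound, for 1 h. Unbound virus was washed off and fresh medium was added, with or without compound. Compound at 50–500 × EC₅₀ was then added each hour over 12 h. p24 was measured by in-house antigen-capture ELISA at 24 h, giving a single replication round. Cells plus medium and cells plus virus served as controls.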

[2] = test system: Human immunodeficiency virus 1; assay: Antiviral activity against HIV1 Ba-L harboring reverse transcriptase V106A mutant; type: functional, organism-based; conditions: Human immunodeficiency virus 1, Ba-L
[3] = test system: Human immunodeficiency virus 1; assay: Antiviral activity against HIV1 harboring reverse transcriptase VI829 L100I, K103N mutant; type: functional, organism-based
[4] = test system: Human immunodeficiency virus 1; assay: Antiviral activity against HIV1 harboring reverse transcriptase VI829/Y181C mutant; type: functional, organism-based
[5] = test system: Human immunodeficiency virus 1; assay: Ratio of EC50 for HIV1 Ba-L harboring reverse transcriptase V106A mutant to EC50 for wild type HIV1 Ba-L; type: functional
[6] = test system: Human immunodeficiency virus 1; assay: Antiviral activity against HIV1 harboring reverse transcriptase VI829 mutant; type: functional, organism-based
[7] = test system: Human immunodeficiency virus 1; assay: Antiviral activity against wild type HIV1 Ba-L; type: functional, organism-based; conditions: Human immunodeficiency virus 1, Ba-L
[8] = Selectivity index, ratio of CC50 for human TZM-b1 cells to EC50 for HIV1; type: toxicity, cell-based; conditions: read-out: Ratio CC50/EC50
[9] = Cytotoxicity against human TZM-b1 cells; type: cell-based
[10] = test system: Human immunodeficiency virus 1; assay: Ratio of EC50 for HIV1 harboring reverse transcriptase VI829/Y181C mutant to EC50 for wild type HIV1 VI829
[11] = test system: Human immunodeficiency virus 1; assay: Ratio of EC50 for HIV1 harboring reverse transcriptase VI829 L100I, K103N mutant to EC50 for wild type HIV1 VI829
[12] = test system: Human immunodeficiency virus 1; assay: Antiviral activity against HIV1 infected in human TZM-b1 cells; type: functional, organism-based; conditions: Human immunodeficiency virus 1, TZM-b1

Row | SMILES | inhibition [1] | EC50 [2] | EC50 [3] | EC50 [4] | Ratio EC50 [5] | EC50 [6] | EC50 [7] | selectivity ratio [8] | CC50 [9] | Ratio EC50 [10] | Ratio EC50 [11] | EC50 [12]
1 | Cc1cc(C)c(Nc2ccnc(Nc3ccc(C#N)cc3)n2)c(C)c1 [DAPIVIRINE] | Active | 0.0025 µM | > 1 µM | 0.0108 µM | 1.3 | 0.002 µM | 0.002 µM | 1440 | 2.88 µM | 5.4 | >500 | –
2 | Cc1cc(C)c(Nc2nc(Nc3ccc(C#N)cc3)nc(Nc3ccc(Nc4nc(Nc5ccc(C#N)cc5)nc(Nc5c(C)cc(C)cc5C)n4)cc3)n2)c(C)c1 | – | – | – | – | – | – | – | > 588 | > 100 µM | – | – | 0.17 µM

From ChEMBL document CHEMBL2203050, “Synthesis, evaluation and structure-activity relationships of triazine dimers as novel antiviral agents” (Bioorg Med Chem Lett, 2012)
